Measurements: ChEMBL document CHEMBL1275477, “Discovery and characterization of QPT-1, the progenitor of a new class of bacterial topoisomerase inhibitors” (Antimicrob Agents Chemother, 2008)
In brackets after ≈: the same amount, converted by molar mass.

Legend:
Staphylococcus aureus [1] = assay: Antimicrobial activity against Staphylococcus aureus MW2 harboring parC R400C mutant gene by broth microdilution method; type: functional
In short: (§1)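 Broth microdilution MIC following National Committee for Clinical Laboratory Standards methods. Plasmid-borne GyrB in transformed S. aureus strains was overexpressed by adding 100 ng/ml doxycycline.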

Escherichia coli [2] = assay: Antibacterial activity against tolC-deficient Escherichia coli UC31708 by broth microdilution method; type: functional; in short: as §1
[3] = Clearance in lethal systemic CF-1 mouse infection model at 21.6 mg/kg, iv; type: ADME, organism-based; set-up: dose 21.6 mg/kg, route intravenous; settings: in vivo
In short: (§2)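 Mouse pharmacokinetics: single dose in 0.2 ml, given orally (pH 4.5 acetate-buffered 20% DMSO–methylcellulose suspension) or intravenously (20% hydroxypropyl beta-cyclodextrin, pH 7 phosphate buffer). Plasma sampled to 480 min: iv at 0, 2, 15, 30, 60, 120, 240, 480 min; oral at 0, 20, 30, 60, 120, 240, 360, 480 min. Three mice per time point; mean concentration–time data analysed noncompartmentally.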

[4] = Half life in lethal systemic CF-1 mouse infection model at 20.3 mg/kg, po; type: ADME, organism-based; set-up: dose 20.3 mg/kg, route oral; settings: in vivo; in short: as §2
Haemophilus influenzae [5] = assay: Antibacterial activity against acrAB-deficient Haemophilus influenzae 31809 by broth microdilution method; type: functional; in short: as §1
Staphylococcus aureus [6] = assay: Antibacterial activity against Staphylococcus aureus UC9218 by broth microdilution method in presence of 50% serum; type: functional; in short: as §1
Moraxella catarrhalis = assay: Antibacterial activity against Moraxella catarrhalis UC3067 by broth microdilution method; type: functional; in short: as §1
Streptococcus pneumoniae [7] = assay: Antibacterial activity against Streptococcus pneumoniae by broth microdilution method; type: functional; in short: as §1
Enterococcus faecalis = assay: Antibacterial activity against Enterococcus faecalis UC9217 by broth microdilution method; type: functional; in short: as §1
[8] = AUC (0 to infinity) in lethal systemic CF-1 mouse infection model at 20.3 mg/kg, po; type: ADME, organism-based; set-up: dose 20.3 mg/kg, route oral, time infinity; settings: in vivo; in short: as §2
[9] = Oral bioavailability in lethal systemic CF-1 mouse infection model at 20.3 mg/kg, po; type: ADME, organism-based; settings: in vivo; in short: as §2
Staphylococcus aureus [10] = assay: Antibacterial activity against methicillin-resistant Staphylococcus aureus UC9213 by broth microdilution method; type: functional; in short: as §1
[11] = tested on: Staphylococcus epidermidis; assay: Antibacterial activity against methicillin and ciprofloxacin-resistant Staphylococcus epidermidis UC12084 by broth microdilution method; type: functional; in short: as §1
Staphylococcus aureus [12] = assay: Antibacterial activity against methicillin-resistant Staphylococcus aureus UC9213 in orally dosed lethal systemic CF-1 mouse infection model; type: functional; settings: UC9213, po
In short: (§3)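 Lethal systemic infection in female CF-1 mice (20 g), infected intraperitoneally with enough bacteria to kill 90–100% of untreated mice. Thawed cultures were suspended in brain heart infusion broth with 4% (wt/vol) dried brewer's yeast. Drug given orally or subcutaneously at 1 and 5 h postinfection, at five or more dose levels, six mice per level. Survival followed for 1 week; ED50 by probit analysis.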

Staphylococcus aureus [13] = assay: Antimicrobial activity against Staphylococcus aureus 286607-R1 harboring wild type gyrB by broth microdilution method; type: functional; in short: as §1
Staphylococcus aureus [14] = assay: Antimicrobial activity against methicillin-resistant Staphylococcus aureus SUAR 1015-01 harboring gyrA S84L, parC S80F and parE S189R mutant gene by broth microdilution method; type: functional; in short: as §1
Streptococcus pneumoniae [15] = assay: Antibacterial activity against ciprofloxacin-resistant Streptococcus pneumoniae by broth microdilution method; type: functional; in short: as §1
Staphylococcus aureus [16] = assay: Antibacterial activity against methicillin-resistant Staphylococcus aureus UC9213 infected in subcutaneously dosed lethal systemic CF-1 mouse infection model; type: functional; settings: UC9213, sc; in short: as §3
Staphylococcus aureus [17] = assay: Antibacterial activity against Staphylococcus aureus UC9218 by broth microdilution method in presence of 25% serum; type: functional; in short: as §1
Streptococcus pneumoniae [18] = assay: Antibacterial activity against Streptococcus pneumoniae UC9912 by broth microdilution method; type: functional; in short: as §1
[19] = Volume of distribution at steady state in lethal systemic CF-1 mouse infection model at 21.6 mg/kg, iv; type: ADME, organism-based; set-up: dose 21.6 mg/kg, route intravenous; settings: in vivo, read-out: Vdss
[20] = Inhibition of Escherichia coli DNA gyrase by gel electrophoresis
Staphylococcus aureus [21] = assay: Antibacterial activity against ciprofloxacin-resistant Staphylococcus aureus by broth microdilution method; type: functional; in short: as §1
Staphylococcus aureus [22] = assay: Antimicrobial activity against Staphylococcus aureus 286607-R1 by broth microdilution method; type: functional; in short: as §1
Staphylococcus aureus [23] = assay: Antibacterial activity against norA-deficient Staphylococcus aureus RN4220 by broth microdilution method; type: functional; in short: as §1
Staphylococcus aureus [24] = assay: Antibacterial activity against methicillin-susceptible Staphylococcus aureus by broth microdilution method; type: functional; in short: as §1
[25] = Cmax in lethal systemic CF-1 mouse infection model at 21.6 mg/kg, iv; type: ADME, organism-based; set-up: dose 21.6 mg/kg, route intravenous; settings: in vivo; in short: as §2
Escherichia coli [26] = assay: Antibacterial activity against Escherichia coli UC6674 by broth microdilution method; type: functional; in short: as §1
Staphylococcus aureus [27] = assay: Antimicrobial activity against Staphylococcus aureus COL harboring gyrB V28A mutant gene by broth microdilution method; type: functional; in short: as §1
Streptococcus pneumoniae [28] = assay: Antibacterial activity against Streptococcus pneumoniae UC15142 by broth microdilution method; type: functional; in short: as §1
Mus musculus = assay: Toxicity in lethal systemic CF-1 mouse infection model assessed as adverse effects at 200 mg/kg, po; type: organism-based; set-up: dose 200 mg/kg, route oral; settings: in vivo
Staphylococcus aureus [29] = assay: Antimicrobial activity against Staphylococcus aureus USA200 harboring […] S84L and parC R400C mutant gene by broth microdilution method; type: functional; in short: as §1
Staphylococcus aureus [30] = assay: Antimicrobial activity against Staphylococcus aureus RN4220 expressing gyrB D437N mutant gene by broth microdilution method; type: functional; in short: as §1
[31] = AUC (0 to infinity) in lethal systemic CF-1 mouse infection model at 21.6 mg/kg, iv; type: ADME, organism-based; set-up: time infinity, dose 21.6 mg/kg, route intravenous; settings: in vivo; in short: as §2
Escherichia coli [32] = assay: Antibacterial activity against acrAB-deficient Escherichia coli UC31701 by broth microdilution method; type: functional; in short: as §1
Staphylococcus aureus [33] = assay: Antibacterial activity against methicillin and ciprofloxacin-resistant Staphylococcus aureus UC12673 by broth microdilution method; type: functional; in short: as §1
Staphylococcus aureus [34] = assay: Antibacterial activity against quinoline pyrimidine trione-resistant Staphylococcus aureus ATCC 29213 by broth microdilution method; type: functional; in short: as §1
Staphylococcus aureus [35] = assay: Antibacterial activity against methicillin-resistant Staphylococcus aureus by broth microdilution method; type: functional; in short: as §1
Staphylococcus aureus [36] = assay: Antibacterial activity against methicillin-susceptible Staphylococcus aureus UC9218 by broth microdilution method; type: functional; in short: as §1
[37] = Tmax in lethal systemic CF-1 mouse infection model at 20.3 mg/kg, po; type: ADME, organism-based; set-up: dose 20.3 mg/kg, route oral; settings: in vivo; in short: as §2
Staphylococcus aureus [38] = assay: Antibacterial activity against Staphylococcus aureus ATCC 29213 by broth microdilution method; type: functional; in short: as §1
[39] = Half life in lethal systemic CF-1 mouse infection model at 21.6 mg/kg, iv; type: ADME, organism-based; set-up: dose 21.6 mg/kg, route intravenous; settings: in vivo; in short: as §2
Streptococcus pyogenes = assay: Antibacterial activity against Streptococcus pyogenes UC152 by broth microdilution method; type: functional; in short: as §1
[40] = Inhibition of human DNA topoisomerase 4 by gel electrophoresis
Staphylococcus aureus [41] = assay: Antibacterial activity against ciprofloxacin-resistant Staphylococcus aureus ATCC 29213 by broth microdilution method; type: functional; in short: as §1
[42] = Cmax in lethal systemic CF-1 mouse infection model at 20.3 mg/kg, po; type: ADME, organism-based; set-up: dose 20.3 mg/kg, route oral; settings: in vivo; in short: as §2
[43] = Inhibition of Escherichia coli DNA topoisomerase 4 by gel electrophoresis
Haemophilus influenzae [44] = assay: Antibacterial activity against Haemophilus influenzae UC30063 by broth microdilution method; type: functional; in short: as §1
Enterococcus faecium = assay: Antibacterial activity against Enterococcus faecium UC12712 by broth microdilution method; type: functional; in short: as §1
Staphylococcus aureus [45] = assay: Antibacterial activity against Staphylococcus aureus RN4220 by broth microdilution method; type: functional; in short: as §1

Structure (SMILES): CC1CN2c3ccc([N+](=O)[O-])cc3CC3(C(=O)NC(=O)NC3=O)C2C(C)O1 (racemic)
- MIC (Staphylococcus aureus [1]): 1 µg/mL (≈ 2.67 µM)
- MIC (Escherichia coli [2]): < 0.06 µg/mL
- clearance [3]: 11.6 mL/min/kg
- half-life [4]: 0.927 h
- MIC (Haemophilus influenzae [5]): < 0.06 µg/mL
- MIC (Staphylococcus aureus [6]): 4 µg/mL
- MIC (Moraxella catarrhalis): 2 µg/mL (≈ 5.34 µM)
- MIC50 (Streptococcus pneumoniae [7]): 4 µg/mL (≈ 10.7 µM)
- MIC90 (Streptococcus pneumoniae [7]): 8 µg/mL (≈ 21.4 µM)
- MIC (Enterococcus faecalis): 4 µg/mL (≈ 10.7 µM)
- AUC(0-inf) [8]: 27600 ng·h/mL
- bioavailability [9]: 94.7%
- MIC (Staphylococcus aureus [10]): 1 µg/mL (≈ 2.67 µM)
- MIC [11]: 1 µg/mL (≈ 2.67 µM)
- ED50 (Staphylococcus aureus [12]): 19.5 mg/kg
- MIC (Staphylococcus aureus [13]): 4 µg/mL (≈ 10.7 µM)
- MIC (Staphylococcus aureus [14]): 0.5 µg/mL (≈ 1.34 µM)
- MIC50 (Streptococcus pneumoniae [15]): 4 µg/mL (≈ 10.7 µM)
- MIC90 (Streptococcus pneumoniae [15]): 8 µg/mL (≈ 21.4 µM)
- ED50 (Staphylococcus aureus [16]): 12.5 mg/kg
- MIC (Staphylococcus aureus [17]): 2 µg/mL
- MIC (Streptococcus pneumoniae [18]): 4 µg/mL (≈ 10.7 µM)
- Vd [19]: 0.623 L/kg
- IC50 [20]: 9 µM
- MIC50 (Staphylococcus aureus [21]): 1 µg/mL (≈ 2.67 µM)
- MIC90 (Staphylococcus aureus [21]): 1 µg/mL (≈ 2.67 µM)
- MIC (Staphylococcus aureus [22]): 16 µg/mL (≈ 42.7 µM)
- MIC (Staphylococcus aureus [23]): 1 µg/mL (≈ 2.67 µM)
- MIC50 (Staphylococcus aureus [24]): 1 µg/mL (≈ 2.67 µM)
- MIC90 (Staphylococcus aureus [24]): 1 µg/mL (≈ 2.67 µM)
- Cmax [25]: 15700 ng/mL
- MIC (Escherichia coli [26]): 4 µg/mL (≈ 10.7 µM)
- MIC (Staphylococcus aureus [27]): 1 µg/mL (≈ 2.67 µM)
- MIC (Streptococcus pneumoniae [28]): 4 µg/mL (≈ 10.7 µM)
- Activity (Mus musculus): Non-toxic
- MIC (Staphylococcus aureus [29]): 1 µg/mL (≈ 2.67 µM)
- MIC (Staphylococcus aureus [30]): 1 µg/mL (≈ 2.67 µM)
- AUC(0-inf) [31]: 31000 ng·h/mL
- MIC (Escherichia coli [32]): 0.125 µg/mL (≈ 0.334 µM)
- MIC (Staphylococcus aureus [33]): 1 µg/mL (≈ 2.67 µM)
- MIC (Staphylococcus aureus [34]): 8 µg/mL (≈ 21.4 µM)
- MIC (Staphylococcus aureus [35]): 1 µg/mL (≈ 2.67 µM)
- MIC50 (Staphylococcus aureus [35]): 1 µg/mL (≈ 2.67 µM)
- MIC90 (Staphylococcus aureus [35]): 2 µg/mL (≈ 5.34 µM)
- MIC (Staphylococcus aureus [36]): 1 µg/mL (≈ 2.67 µM)
- Tmax [37]: 1 h
- MIC (Staphylococcus aureus [38]): 1 µg/mL (≈ 2.67 µM)
- half-life [39]: 1.22 h
- MIC (Streptococcus pyogenes): 2 µg/mL (≈ 5.34 µM)
- IC50 [40]: 200 µM
- MIC (Staphylococcus aureus [41]): 1 µg/mL (≈ 2.67 µM)
- Cmax [42]: 15700 ng/mL
- IC50 [43]: 30 µM
- MIC (Haemophilus influenzae [44]): 0.5 µg/mL (≈ 1.34 µM)
- MIC (Enterococcus faecium): 8 µg/mL (≈ 21.4 µM)
- MIC (Staphylococcus aureus [45]): 1 µg/mL (≈ 2.67 µM)
